Activity calls are given as the source filed them. No cut-off for these calls is given here.
Legend:
Vibrio anguillarum 775 [1] = test: Antimicrobial activity against Vibrio anguillarum 775 assessed as increase in bacterial survival at 100 ug/ml by broth culture growth inhibition assay; format: functional
In short: (§1)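 Broth growth-inhibition assay in tryptic soy broth (1% NaCl for vibrios) at 25°C, 200 rpm. Cultures started at 1 × 10^7 CFU/ml and were mixed 1:1 with cecropin B-containing medium. OD570 was read every 4 h for 16 h. Fractional survival is the area under the growth curve (Simpson's rule) relative to the untreated control.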

Vibrio vulnificus [2] = test: Antimicrobial activity against Vibrio vulnificus assessed as increase in bacterial survival at 100 ug/ml by broth culture growth inhibition assay; format: functional, organism-based; in short: as §1
Yersinia ruckeri [3] = test: Antimicrobial activity against Yersinia ruckeri assessed as increase in bacterial survival at 100 ug/ml by broth culture growth inhibition assay; format: functional; in short: as §1
[4] = Antimicrobial activity against Vibrio anguillarum 775; format: functional
In short: (§2)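 Exponential-phase cultures (overnight broth diluted 1:1,000) in tryptic soy broth, with 1% NaCl added for vibrios, at 25°C. Cultures at 1 × 10^7 CFU/ml were mixed with an equal volume of medium containing cecropin B and shaken at 200 rpm. OD570 was read every 4 h over 16 h. Growth-curve area (Simpson's rule) was divided by the drug-free control to give a fractional area. MIC is the x-intercept of the trend line of fractional area versus concentration. Mean ± SD of three experiments, each in triplicate.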

Vibrio vulnificus [5] = test: Antimicrobial activity against Vibrio vulnificus; format: functional; in short: as §2
Yersinia ruckeri [6] = test: Antimicrobial activity against Yersinia ruckeri; format: functional; in short: as §2
Pseudomonas fluorescens [7] = test: Antimicrobial activity against Pseudomonas fluorescens; format: functional; in short: as §2
[8] = Antimicrobial activity against Vibrio anguillarum 775 selected after 120 ug/ml of drug exposure; format: functional
In short: (§3)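 Bacteria were grown 16 h in broth with cecropin B at a concentration chosen empirically to allow growth to mid-log (OD600 ~0.4). Cultures were then diluted to 1 × 10^7 CFU/ml and the MIC was determined by the 16-h OD570 growth-curve area method. Mean ± SD of three experiments, each in triplicate.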

Vibrio vulnificus [9] = test: Antimicrobial activity against Vibrio vulnificus selected after 70 ug/ml of drug exposure; format: functional; in short: as §3
Pseudomonas fluorescens [10] = test: Antimicrobial activity against Pseudomonas fluorescens selected after 20 ug/ml of drug exposure; format: functional; in short: as §3
CHSE-214 [11] = test: Antimicrobial activity against compound-exposed Vibrio anguillarum 775 infected in CHSE-214 cells assessed as increase in adhesion to cells at 120 ug/ml after 30 mins relative to control; format: functional, cell-based
In short: (§4)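 CHSE-214 cells (CO2-independent medium, 10% FBS, 20°C, no antibiotics) at 80% confluence were incubated with mid-log V. anguillarum (unexposed or cecropin B-exposed) at an MOI of 100 for 0–90 min at ~22°C. Monolayers were washed twice in PBS and lysed with 1% Triton X-100, and lysates were plated. Adherent bacteria were counted per CHSE-214 cell.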

CHSE-214 [12] = test: Antimicrobial activity against compound-exposed Vibrio anguillarum 775 infected in CHSE-214 cells assessed as increase in adhesion to cells at 120 ug/ml after 60 mins relative to control; format: functional, cell-based; in short: as §4
CHSE-214 [13] = test: Antimicrobial activity against compound-exposed Vibrio anguillarum 775 infected in CHSE-214 cells assessed as increase in adhesion to cells at 120 ug/ml after 90 mins relative to control; format: functional, cell-based; in short: as §4
Vibrio anguillarum 775 [14] = test: Antimicrobial activity against Vibrio anguillarum 775 infected in medaka fish assessed as mortality at 120 ug/ml by immersion challenge assay; format: functional
In short: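 Groups of 20 medaka, 7–8 months old, were immersed 90 min in PBS (pH 7.3, 1.0% NaCl) containing 1 × 10^5 CFU/ml V. anguillarum, either unexposed or pre-exposed to 120 μg/ml cecropin B. Cumulative mortality was recorded over 14 days. Three separate experiments, mean ± SD.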

Yersinia ruckeri [15] = test: Antimicrobial activity against Yersinia ruckeri assessed as appearance of ridges on outer surface of the bacterial cell at 90 ug/ml by SEM; format: functional
In short: (§5)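 Exponential-phase broth cultures, with or without prior cecropin B exposure, were adhered 10 min at room temperature to poly-L-lysine-coated chips. Chips were fixed in 2% glutaraldehyde in cacodylate buffer for 30 min, then in 1% osmium tetroxide overnight. Samples were dehydrated through an ethanol series, critical-point dried, gold sputter-coated and examined by scanning electron microscopy.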

Vibrio vulnificus [16] = test: Antimicrobial activity against Vibrio vulnificus assessed as reduced cell size at 70 ug/ml by SEM; format: functional, organism-based; in short: as §5
Vibrio vulnificus [17] = test: Antimicrobial activity against Vibrio vulnificus assessed as loss of flagella at 70 ug/ml by SEM; format: functional, organism-based; in short: as §5
Vibrio vulnificus [18] = test: Antimicrobial activity against Vibrio vulnificus assessed as appearance of rugose membrane shape at 70 ug/ml by SEM; format: functional, organism-based; in short: as §5
Vibrio anguillarum 775 [19] = test: Antimicrobial activity against Vibrio anguillarum 775 assessed as reduction in extracellular product secreted by cells at 120 ug/ml; format: functional; in short: as §5
[20] = Antimicrobial activity against Vibrio anguillarum 775 selected after passage with 120 ug/ml of compound; format: functional

## H-KWKVFKKIEKMGRNIRNGIVKAGPAIAVLGEAKAL-NH2 [CECROPIN B]
Vibrio anguillarum 775 [1]
  Activity: inactive
Vibrio vulnificus [2]
  Activity: inactive
Yersinia ruckeri [3]
  Activity: inactive
[4]
  MIC: 147 µg/mL
Vibrio vulnificus [5]
  MIC: 85 µg/mL
Yersinia ruckeri [6]
  MIC: 100 µg/mL
Pseudomonas fluorescens [7]
  MIC: 25 µg/mL
[8]
  MIC: 209 µg/mL
Vibrio vulnificus [9]
  MIC: 136 µg/mL
Pseudomonas fluorescens [10]
  MIC: 24 µg/mL
CHSE-214 [11]
  Activity: inactive
CHSE-214 [12]
  Activity: inactive
CHSE-214 [13]
  Activity: inactive
Vibrio anguillarum 775 [14]
  Activity: inactive
Yersinia ruckeri [15]
  Activity: inactive
Vibrio vulnificus [16]
  Activity: inactive
Vibrio vulnificus [17]
  Activity: inactive
Vibrio vulnificus [18]
  Activity: inactive
Vibrio anguillarum 775 [19]
  Activity: inactive
[20]
  MIC: 142 µg/mL
